We go through five molecules from ChEMBL document CHEMBL5329156, “Discovery and development of novel substituted monohydrazides as potent antifungal agents” (RSC Med Chem, 2023).

Holding throughout (assay type): functional
The test system of assay [1] is Nakaseomyces glabratus. Nature of the assay: Antifungal activity against Candida glabrata ATCC 2001 assessed as fungal growth inhibition by double dilution method. The method, boiled down:
(§1)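 Broth microdilution after CLSI M27-A3/M38-A2 with minor changes. Single colony grown overnight in YPD at 35 °C, 200 rpm. Compound final range 0.06-31.3 µg/mL; incubated 48 h at 35 °C.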

For assay [2], the system named is Nakaseomyces glabratus. Nature of the assay: Antifungal activity against Candida glabrata ATCC 22019 assessed as fungal growth inhibition by double dilution method. In outline: as §1
The subject of assay [3] is Candida albicans. Nature of the assay: Antifungal activity against Candida albicans ATCC 64124 assessed as fungal growth inhibition by double dilution method. The method, boiled down: (§2)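 Broth microdilution after CLSI M27-A3/M38-A2 with minor modifications. A single colony was grown overnight in YPD at 35 °C with shaking at 200 rpm. Cells were mixed 1:1 with compound (final 0.06-31.3 µg/mL, from DMSO stocks) and incubated 48 h at 35 °C.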

Assay [4] deals with Aspergillus fumigatus. Put plainly: Antifungal activity against Aspergillus fumigatus NRRL 163 assessed as fungal growth inhibition by double dilution method.
Assay [5] has as its system Candida albicans. Nature of the assay: Antifungal activity against Candida albicans ATCC 10231 assessed as fungal growth inhibition by double dilution method. In outline: as §1
Assay [6] has as its system Candida albicans. Nature of the assay: Antifungal activity against itraconazole/fluconazole resistant Candida albicans ATCC MYA-1003 assessed as fungal growth inhibition by double dilution method. The method, boiled down: as §2
Assay [7] has as its system Candida albicans. Nature of the assay: Antifungal activity against itraconazole/fluconazole susceptible Candida albicans ATCC MYA-2876 assessed as fungal growth inhibition by double dilution method. In outline: as §2
The subject of assay [8] is Aspergillus fumigatus. Nature of the assay: Antifungal activity against Aspergillus fumigatus NRRL 5109 assessed as fungal growth inhibition by double dilution method.
A further assay concerns Aspergillus nidulans. Nature of the assay: Antifungal activity against Aspergillus nidulans ATCC 38163 assessed as fungal growth inhibition by double dilution method.
In assay [9] the test system is [Candida] auris. Nature of the assay: Antifungal activity against Candida auris AR Bank # 0390 assessed as fungal growth inhibition by double dilution method. The conditions noted are these: Candidozyma auris. In outline:
as §1

Assay [10] relates to Candida albicans. Put plainly: Antifungal activity against itraconazole/fluconazole resistant Candida albicans ATCC 90819 assessed as fungal growth inhibition by double dilution method. The method, boiled down: as §2
The test system of a further assay is Pichia kudriavzevii. Nature of the assay: Antifungal activity against Pichia kudriavzevii ATCC 6258 assessed as fungal growth inhibition by double dilution method. In outline: as §1
For a further assay, the system named is Aspergillus terreus. Put plainly: Antifungal activity against Aspergillus terreus ATCC MYA-3633 assessed as fungal growth inhibition by double dilution method.
Assay [11] has as its system [Candida] auris. Put plainly: Antifungal activity against Candida auris AR Bank # 0384 assessed as fungal growth inhibition by double dilution method. The conditions noted are these: Candidozyma auris. The method, boiled down:
as §1

A further assay relates to Aspergillus flavus. Put plainly: Antifungal activity against Aspergillus flavus ATCC MYA-3631 assessed as fungal growth inhibition by double dilution method.
In assay [12] the test system is Candida albicans. Nature of the assay: Antifungal activity against itraconazole/fluconazole resistant Candida albicans ATCC MYA-1237 assessed as fungal growth inhibition by double dilution method. The method, boiled down: as §2
Assay [13] has as its system Aspergillus fumigatus. Put plainly: Antifungal activity against Aspergillus fumigatus NRRL 6113 assessed as fungal growth inhibition by double dilution method.
For another assay, the system named is Cryptococcus neoformans. Nature of the assay: Antifungal activity against Cryptococcus neoformans ATCC MYA-895 assessed as fungal growth inhibition by double dilution method. The method, boiled down:
as §1

The subject of assay [14] is Candida albicans. Put plainly: Antifungal activity against itraconazole/fluconazole susceptible Candida albicans ATCC MYA-2310 assessed as fungal growth inhibition by double dilution method. The method, boiled down: as §2

Values after ≈ are worked out from the molar mass of the structure shown.

For orientation: MIC means the smallest concentration in the dilution series that meets the test's criterion for growth inhibition. `O=C(NNc1ccc(F)cc1)c1nc(F)ccc1F`: the MIC is 15.6 µg/mL (≈ 58.4 µM) in the assay on Nakaseomyces glabratus [1]; 7.8 µg/mL (≈ 29.2 µM) in the assay on Nakaseomyces glabratus [2]; 0.98 µg/mL (≈ 3.67 µM) in the assay with Candida albicans [3]; 31.3 µg/mL (≈ 117 µM) in the assay on Aspergillus fumigatus [4]; 0.24 µg/mL (≈ 0.898 µM) in the assay with Candida albicans [5]; 0.49 µg/mL (≈ 1.83 µM) in the assay on Candida albicans [6]. The MIC with Candida albicans [7] is 0.98 µg/mL (≈ 3.67 µM); in the assay on Aspergillus fumigatus [8], 15.6 µg/mL (≈ 58.4 µM); in the assay on Aspergillus nidulans, 0.49 µg/mL (≈ 1.83 µM); in [Candida] auris [9], 0.98 µg/mL (≈ 3.67 µM); in the assay on Candida albicans [10], 0.98 µg/mL (≈ 3.67 µM); in the assay on Pichia kudriavzevii, 0.24 µg/mL (≈ 0.898 µM). The MIC was 1.95 µg/mL (≈ 7.3 µM) with Aspergillus terreus; 1.95 µg/mL (≈ 7.3 µM) in assay [Candida] auris [11]; 7.8 µg/mL (≈ 29.2 µM) with Aspergillus flavus; 0.98 µg/mL (≈ 3.67 µM) in the assay with Candida albicans [12]; over 31.3 µg/mL in the assay on Aspergillus fumigatus [13]; 0.49 µg/mL (≈ 1.83 µM) in the assay with Cryptococcus neoformans. The MIC in the assay with Candida albicans [14] worked out at 0.98 µg/mL (≈ 3.67 µM).

Consider `O=C(NNc1cccc(F)c1)c1ccc(F)cn1`, for which the MIC with Nakaseomyces glabratus [1] was 31.3 µg/mL (≈ 126 µM); with Nakaseomyces glabratus [2], 1.95 µg/mL (≈ 7.82 µM); in the assay with Candida albicans [3], 0.49 µg/mL (≈ 1.97 µM); in the assay with Aspergillus fumigatus [4] it was over 31.3 µg/mL; in the assay on Candida albicans [5], 0.49 µg/mL (≈ 1.97 µM); in the assay on Candida albicans [6], 1.95 µg/mL (≈ 7.82 µM). In addition, the MIC is 3.9 µg/mL (≈ 15.6 µM) in the assay on Candida albicans [7]; over 31.3 µg/mL in the assay on Aspergillus fumigatus [8]; 0.98 µg/mL (≈ 3.93 µM) in the assay with Aspergillus nidulans; 1.95 µg/mL (≈ 7.82 µM) in assay [Candida] auris [9]; 3.9 µg/mL (≈ 15.6 µM) in the assay with Candida albicans [10]; 0.24 µg/mL (≈ 0.963 µM) with Pichia kudriavzevii. Further, the MIC in the assay on Aspergillus terreus is 1.95 µg/mL (≈ 7.82 µM); in [Candida] auris [11] it was 1.95 µg/mL (≈ 7.82 µM); in the assay on Aspergillus flavus, 7.8 µg/mL (≈ 31.3 µM); with Candida albicans [12], 3.9 µg/mL (≈ 15.6 µM); in the assay with Aspergillus fumigatus [13] it was over 31.3 µg/mL; with Cryptococcus neoformans it was at most 0.06 µg/mL. Further, the minimum inhibitory concentration (MIC) in the assay with Candida albicans [14] stood at 3.9 µg/mL (≈ 15.6 µM).

On to `COc1cccc(NNC(=O)c2cccc(F)n2)c1`, for which the MIC was 15.6 µg/mL (≈ 59.7 µM) with Nakaseomyces glabratus [1]; 3.9 µg/mL (≈ 14.9 µM) with Nakaseomyces glabratus [2]; 0.98 µg/mL (≈ 3.75 µM) with Candida albicans [3]; 15.6 µg/mL (≈ 59.7 µM) in the assay with Aspergillus fumigatus [4]; 0.98 µg/mL (≈ 3.75 µM) with Candida albicans [5]; 0.98 µg/mL (≈ 3.75 µM) in the assay with Candida albicans [6]. Further, the MIC is 0.49 µg/mL (≈ 1.88 µM) in the assay with Candida albicans [7]; 7.8 µg/mL (≈ 29.9 µM) with Aspergillus fumigatus [8]; 1.95 µg/mL (≈ 7.46 µM) in the assay on Aspergillus nidulans; 0.98 µg/mL (≈ 3.75 µM) in [Candida] auris [9]; 3.9 µg/mL (≈ 14.9 µM) in the assay on Candida albicans [10]; 0.24 µg/mL (≈ 0.919 µM) in the assay on Pichia kudriavzevii. Besides, the MIC with Aspergillus terreus was 3.9 µg/mL (≈ 14.9 µM); in [Candida] auris [11] it was 1.95 µg/mL (≈ 7.46 µM); with Aspergillus flavus, over 31.3 µg/mL; in the assay with Candida albicans [12] it was 1.95 µg/mL (≈ 7.46 µM); in the assay on Aspergillus fumigatus [13] it was over 31.3 µg/mL; with Cryptococcus neoformans, 0.49 µg/mL (≈ 1.88 µM). Besides, the MIC in the assay with Candida albicans [14] was 1.95 µg/mL (≈ 7.46 µM).

As for `COc1ccc(NNC(=O)c2nc(F)ccc2F)cc1`, the MIC in the assay on Nakaseomyces glabratus [1] came out at 7.8 µg/mL (≈ 27.9 µM); in the assay on Nakaseomyces glabratus [2], 7.8 µg/mL (≈ 27.9 µM); in the assay on Candida albicans [3] it was 1.95 µg/mL (≈ 6.98 µM); with Aspergillus fumigatus [4], 31.3 µg/mL (≈ 112 µM); with Candida albicans [5], 1.95 µg/mL (≈ 6.98 µM); with Candida albicans [6] it was 0.98 µg/mL (≈ 3.51 µM). Also, the MIC in the assay with Candida albicans [7] is 1.95 µg/mL (≈ 6.98 µM); in the assay on Aspergillus fumigatus [8] it was 15.6 µg/mL (≈ 55.9 µM); in the assay on Aspergillus nidulans, 1.95 µg/mL (≈ 6.98 µM); in assay [Candida] auris [9] it was 0.98 µg/mL (≈ 3.51 µM); in the assay with Candida albicans [10], 1.95 µg/mL (≈ 6.98 µM); in the assay with Pichia kudriavzevii, 0.98 µg/mL (≈ 3.51 µM). Besides, the MIC with Aspergillus terreus was 31.3 µg/mL (≈ 112 µM); in assay [Candida] auris [11], 3.9 µg/mL (≈ 14 µM); in the assay with Aspergillus flavus, over 31.3 µg/mL; in the assay on Candida albicans [12], 0.98 µg/mL (≈ 3.51 µM); with Aspergillus fumigatus [13] it was 31.3 µg/mL (≈ 112 µM); in the assay with Cryptococcus neoformans, 0.98 µg/mL (≈ 3.51 µM). Besides, the MIC in the assay on Candida albicans [14] turned out to be 1.95 µg/mL (≈ 6.98 µM).

Consider `COc1cccc(NNC(=O)c2ccc(Br)cn2)c1`, for which the MIC in the assay on Nakaseomyces glabratus [1] was 3.9 µg/mL (≈ 12.1 µM); with Nakaseomyces glabratus [2] it was 1.95 µg/mL (≈ 6.05 µM); in the assay with Candida albicans [3] it was 3.9 µg/mL (≈ 12.1 µM); with Aspergillus fumigatus [4], over 31.3 µg/mL; in the assay on Candida albicans [5], 0.98 µg/mL (≈ 3.04 µM); with Candida albicans [6] it was 3.9 µg/mL (≈ 12.1 µM). Also, the MIC in the assay on Candida albicans [7] was determined as 0.98 µg/mL (≈ 3.04 µM); in the assay on Aspergillus fumigatus [8], 15.6 µg/mL (≈ 48.4 µM); in the assay with Aspergillus nidulans, 3.9 µg/mL (≈ 12.1 µM); in assay [Candida] auris [9], 1.95 µg/mL (≈ 6.05 µM); with Candida albicans [10] it was 1.95 µg/mL (≈ 6.05 µM); with Pichia kudriavzevii it was 0.24 µg/mL (≈ 0.745 µM). The minimal inhibitory concentration (MIC) in the assay on Aspergillus terreus is 1.95 µg/mL (≈ 6.05 µM); in assay [Candida] auris [11] it was 0.98 µg/mL (≈ 3.04 µM); in the assay with Aspergillus flavus, over 31.3 µg/mL; in the assay with Candida albicans [12] it was 0.98 µg/mL (≈ 3.04 µM); in the assay with Aspergillus fumigatus [13], over 31.3 µg/mL; with Cryptococcus neoformans it was 0.49 µg/mL (≈ 1.52 µM). Further, the MIC in the assay with Candida albicans [14] is 3.9 µg/mL (≈ 12.1 µM).
